{"data": "Experimental data of several laboratories", "target": "Maternal embryonic leucine zipper kinase (MELK, Homo sapiens, UniProt Q14680)", "note": "Protocols differ between the studies behind these lines."}
{"SMILES": "COc1ncc2cc3ccccc3nc2c1C#N", "assay": "cell-free assay, competition with immobilised ligand", "conditions": "5 µM", "remaining binding [%]": 83}
{"SMILES": "CCC(=O)N[C@@H]1CC[C@H](C(=O)N(C)c2ccc(-c3nc4ccccc4o3)cc2)C1", "assay": "cell-free assay, competition with immobilised ligand", "conditions": "1 µM", "remaining binding [%]": 100}
{"SMILES": "C=CC(=O)N1CCC(C(=O)NCC(=O)N2CCN(c3nc(-c4cnc(N)nc4C(F)F)nc(N4CCOCC4)n3)CC2)CC1", "assay": "binding, competition with immobilised ligand", "conditions": "1 µM", "remaining binding [%]": 100}
{"SMILES": "C[C@H]1CCN(c2nccc(-c3cnn4ncccc34)n2)C1", "assay": "binding", "conditions": "1 µM", "remaining binding [%]": 33}
{"SMILES": "COc1cnc(Nc2cccc(S(N)(=O)=O)c2)nc1N1CCN(c2ccccc2)C(=O)C1", "assay": "binding, competition with immobilised ligand", "conditions": "1 µM", "remaining binding [%]": 100}
{"SMILES": "CC(=O)C1=C(C)N(c2cccc(C(F)(F)F)c2)C(=O)N[C@@H]1c1ccc(C#N)nc1", "assay": "cell-free assay, competition with immobilised ligand", "conditions": "1 µM", "remaining binding [%]": 88.2}
{"SMILES": "CN(C)c1nccc(-c2cnn3ncccc23)n1", "assay": "binding", "conditions": "1 µM", "remaining binding [%]": 71}
{"SMILES": "CC1=C(C#N)[C@@H](c2ccc3[nH]nc(C)c3c2)C(C#N)=C(c2ccc(Cl)cc2)N1", "assay": "cell-free assay, competition with immobilised ligand", "conditions": "1 µM", "remaining binding [%]": 100}
{"SMILES": "O=C(NCCCN1CCOCC1)c1ccc(Nc2nccc(-c3cc4ccccc4s3)n2)cc1", "assay": "binding, competition with immobilised ligand", "conditions": "1 µM", "remaining binding [%]": 100}
{"SMILES": "CN(c1nccc(-c2cnn3ncccc23)n1)C1CC1", "assay": "binding", "conditions": "1 µM", "remaining binding [%]": 73}
{"SMILES": "COc1ccc2c(c1)O[C@@H](c1ccc(OC)c(OC)c1)C[C@H]2NC(=O)C1(c2ccc3c(c2)OC(F)(F)O3)CC1", "assay": "cell-free assay, competition with immobilised ligand", "conditions": "1 µM", "remaining binding [%]": 65}
{"SMILES": "Cc1cnn2ncc(-c3ccnc(N(C)C)n3)c2c1", "assay": "binding", "conditions": "1 µM", "remaining binding [%]": 100}
{"SMILES": "Nc1ncc2c(n1)-c1c([nH]c3ccc(C#CC4CC4)cc13)CCCC2", "assay": "binding, competition with immobilised ligand", "conditions": "1 µM", "remaining binding [%]": 100}
{"SMILES": "CN([C@@H]1CCc2c(CC(=O)O)c3cc(S(C)(=O)=O)ccc3n2C1)S(=O)(=O)c1ccc(F)cc1", "assay": "cell-free assay, competition with immobilised ligand", "conditions": "1 µM", "remaining binding [%]": 84}
{"SMILES": "CN(C)c1ncc(F)c(-c2cnn3ncccc23)n1", "assay": "binding", "conditions": "1 µM", "remaining binding [%]": 79}
{"SMILES": "COc1cnc(Nc2cccc(S(N)(=O)=O)c2)nc1N1CCN(c2ccccc2)CC1", "assay": "binding, competition with immobilised ligand", "conditions": "1 µM", "remaining binding [%]": 88}
{"SMILES": "O=C(c1ccc(Nc2nccc(-c3cc4ccccc4s3)n2)cc1)N1CCC(N2CCCC2)CC1", "assay": "binding, competition with immobilised ligand", "conditions": "1 µM", "remaining binding [%]": 100}
{"SMILES": "CCCCN(CCCC)C(=O)CN1C[C@H](c2cc(OC)c3c(c2)OCO3)[C@@H](C(=O)O)[C@@H]1CC(C)(C)CCC", "assay": "cell-free assay, competition with immobilised ligand", "conditions": "1 µM", "remaining binding [%]": 100}
{"SMILES": "COc1ccnn2ncc(-c3ccnc(N(C)C)n3)c12", "assay": "binding", "conditions": "1 µM", "remaining binding [%]": 100}
{"SMILES": "O=C(Nc1c[nH]nc1C(=O)NC1CCNCC1)c1cc(F)cc(F)c1", "assay": "binding, competition with immobilised ligand", "conditions": "1 µM", "remaining binding [%]": 82}
{"SMILES": "CNC(=O)Nc1ccc2c(c1)CC[C@@]21OC(=O)N(CC(=O)N(Cc2ccc(F)cc2)[C@@H](C)C(F)(F)F)C1=O", "assay": "cell-free assay, competition with immobilised ligand", "conditions": "1 µM", "remaining binding [%]": 91}
{"SMILES": "O=C(c1ccc(Nc2ncc(Cl)c(-c3cc4ccccc4s3)n2)cc1)N1CCC(N2CCCC2)CC1", "assay": "binding, competition with immobilised ligand", "conditions": "1 µM", "remaining binding [%]": 64}
